Results published in ChEMBL document CHEMBL4808196, “Dual Bcl-XL /Bcl-2 inhibitors discovered from DNA-encoded libraries using a fragment pairing strategy” (Bioorg Med Chem, 2021).
Calls of active or inactive are those of the source. No cut-off for these calls is given here.

What was measured:
Bcl-2-like protein 1 [1] = molecular target: T1, Bcl-2-like protein 1 (Homo sapiens, UniProt Q07817); experiment: Competitive binding affinity to Bcl-XL (unknown origin) using ABT-199 by western blot based pull down assay
T1 sequence (Q07817 whole entry): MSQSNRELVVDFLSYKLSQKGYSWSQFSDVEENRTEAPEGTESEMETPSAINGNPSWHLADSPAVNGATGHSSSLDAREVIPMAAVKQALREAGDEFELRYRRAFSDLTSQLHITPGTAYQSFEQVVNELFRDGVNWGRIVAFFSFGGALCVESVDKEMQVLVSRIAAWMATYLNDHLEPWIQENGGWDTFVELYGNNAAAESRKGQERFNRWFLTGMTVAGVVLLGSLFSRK

Bcl-2-like protein 1 [2] = molecular target: T1, Bcl-2-like protein 1; experiment: Binding affinity to Bcl-xl (unknown origin) measured by surface plasmon resonance based pull down assay
How it was run: (§1)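 Biotinylated ligand (2800 RU) immobilised on a streptavidin SPR chip. Bcl protein in HBS-EP running buffer injected at 0.5, 0.25, 0.125 and 0.062 µM. Association 120 s, dissociation 240 s, 30 µl/min, 25 C. Surface regenerated with a 5 s pulse of 10 mM NaOH. KD estimated by kinetic fitting.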

[3] = molecular target: Induced myeloid leukemia cell differentiation protein Mcl-1 (Homo sapiens, UniProt Q07820); experiment: Binding affinity to Mcl-1 (unknown origin) measured by surface plasmon resonance based pull down assay; how it was run: as §1
Sequence of Induced myeloid leukemia cell differentiation protein Mcl-1 (Q07820 whole entry): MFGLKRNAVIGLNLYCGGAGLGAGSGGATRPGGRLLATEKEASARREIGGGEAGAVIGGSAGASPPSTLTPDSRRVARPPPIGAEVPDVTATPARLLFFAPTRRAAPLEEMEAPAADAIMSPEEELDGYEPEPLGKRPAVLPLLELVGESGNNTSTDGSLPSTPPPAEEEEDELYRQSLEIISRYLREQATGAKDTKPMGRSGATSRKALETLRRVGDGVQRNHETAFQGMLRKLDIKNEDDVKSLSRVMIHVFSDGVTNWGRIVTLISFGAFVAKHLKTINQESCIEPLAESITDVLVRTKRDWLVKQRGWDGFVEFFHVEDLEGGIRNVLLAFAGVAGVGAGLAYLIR

[4] = molecular target: Apoptosis regulator Bcl-2 (Homo sapiens, UniProt P10415); experiment: Binding affinity to Bcl-2 (unknown origin) measured by surface plasmon resonance based […]; how it was run: as §1
Sequence of Apoptosis regulator Bcl-2 (P10415 whole entry): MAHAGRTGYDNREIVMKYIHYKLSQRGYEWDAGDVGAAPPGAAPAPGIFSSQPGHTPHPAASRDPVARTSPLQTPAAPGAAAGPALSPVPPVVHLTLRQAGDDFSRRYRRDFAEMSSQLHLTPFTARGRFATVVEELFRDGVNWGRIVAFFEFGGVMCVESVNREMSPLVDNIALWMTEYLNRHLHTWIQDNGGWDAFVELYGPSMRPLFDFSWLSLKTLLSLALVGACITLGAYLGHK

Bcl-2-like protein 1 [5] = molecular target: T1, Bcl-2-like protein 1; experiment: Binding affinity to Bcl-XL (unknown origin) using puma peptide by surface plasmon resonance-based competition assay; conditions: dose 1.0 µM
How it was run: (§2)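 SPR competition on a streptavidin chip carrying 2800 RU biotinylated ligand. Flowed 0.5 µM Bcl-XL alone or premixed with 1.0 µM native BH3 peptide: Bim 26mer or Puma 25mer. Binding responses compared.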

K562 = experiment: Cytotoxicity against human K562 cells assessed as cell survival measured after 72 hrs by MTT assay; format: cell-based; conditions: K562, 72 h
How it was run: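 MTT viability assay: 10^4 cells/well seeded and held overnight at 37 C, 5% CO2 (K562 in IMDM with 10% FCS). Serially diluted compounds added for 72 h of exposure. MTT added at 0.3 mg/ml final for 4 h at 37 C. Formazan dissolved in 10% SDS/0.01 N HCl, absorbance read at 560/690 nm. EC50 from concentration–response plot.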

Bcl-2-like protein 1 [6] = molecular target: T1, Bcl-2-like protein 1; experiment: Binding affinity to recombinant Bcl-XL (unknown origin) premixed with human HeLa cell lysate incubated for 1 hr by SDS PAGE Western blot based pull down assay; format: subcellular
How it was run: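 Streptavidin magnetic beads loaded with 100 µM biotinylated compound in PBS-T for 30 min, washed, then equilibrated in HBS-EP. His-tagged recombinant Bcl-XL (0.2 µM) spiked into 10 µg HeLa lysate and incubated with beads for 1 h with rotation. Three washes, heat elution in SDS buffer (95 C, 5 min), SDS-PAGE, anti-His western blot.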

Bcl-2-like protein 1 [7] = molecular target: T1, Bcl-2-like protein 1; experiment: Binding affinity to Bcl-XL (unknown origin) using Bim peptide by surface plasmon resonance-based competition assay; how it was run: as §2

Structure (SMILES)	Activity (Bcl-2-like protein 1 [1])	Kd (Bcl-2-like protein 1 [2])	Kd [3]	Kd [4]	Activity (Bcl-2-like protein 1 [5])	EC50 (K562)	Activity (Bcl-2-like protein 1 [6])	Activity (Bcl-2-like protein 1 [7])
CC(C)C(NC1=NS(=O)(=O)c2ccccc21)C(=O)NCC(NC(=O)C1(NC(=O)COc2ccccc2-c2n[nH]c3ccc(Cl)cc23)CC1)C(=O)NC(=O)CCCCC[C@@H]1SC[C@@H]2NC(=O)N[C@@H]21 (some centres undefined)	Active	0.096 µM	1.24 µM	0.021 µM	Active	1.72 µM	Active	Active
CC1(C)CCC(CN2CCN(c3ccc(C(=O)NS(=O)(=O)c4ccc(NCC5CCOCC5)c([N+](=O)[O-])c4)c(Oc4cnc5[nH]ccc5c4)c3)CC2)=C(c2ccc(Cl)cc2)C1 [VENETOCLAX]	–	–	–	–	–	2.1 µM	–	–
